{"source": "paper PMC10329767", "about": "(Biochemistry, 2023)", "key": {"[1]": {"system": "2,3,5-F3Y158 InhA", "assay_type": "biochemical, Mycobacterium tuberculosis"}, "[2]": {"target": "T1, wild-type InhA (Mycobacterium tuberculosis, UniProt P9WGR1)", "conditions": "read-out: Kiapp; PT166, rapid reversible, global fit to equations 6 and 7"}, "[3]": {"target": "3-FY158 InhA", "conditions": "read-out: Kiapp; PT166, rapid reversible, global fit to equations 6 and 7"}, "[4]": {"target": "3,5-F2Y158 InhA", "assay_type": "biochemical, Mycobacterium tuberculosis", "conditions": "read-out: Kiapp; PT166, rapid reversible, global fit to equations 6 and 7"}, "[5]": {"system": "2,3,5-F3Y158 InhA", "assay_type": "biochemical, Mycobacterium tuberculosis", "conditions": "2,3,5-F3Y158 InhA vs wild-type"}, "[6]": {"target": "T1, wild-type InhA", "assay": "Direct binding fluorescence titration of NADH"}, "[7]": {"target": "2,3,5-F3Y158 InhA", "design": "species or system Mycobacterium tuberculosis", "conditions": "NADH binding, 25 °C, pH 6.8"}, "[8]": {"target": "3,5-F2Y158 InhA", "design": "species or system Mycobacterium tuberculosis", "conditions": "NADH binding, 25 °C, pH 6.8"}, "[9]": {"target": "3-FY158 InhA", "assay": "Direct binding fluorescence titration of NADH", "design": "species or system Mycobacterium tuberculosis", "conditions": "25 °C, pH 6.8"}, "[10]": {"assay": "19F NMR pH titration of the free amino acid in solution", "assay_type": "physicochemical", "conditions": "19F NMR chemical shift vs pD", "summary_of_the_method": "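Free fluorinated Tyr amino acid (5 mg) dissolved in 30 mM deuterated PIPES buffer; pD adjusted with DCl or NaOD across pD 3.6–12.5. 19F spectra recorded on a 400 MHz spectrometer. The 19F chemical shift was plotted against pD and fitted to obtain pKa values.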"}, "[11]": {"system": "Y158F mutant", "conditions": "cited from earlier work"}}, "note": "Several values for one entry are separate records, joined by “and”; a condition that tells them apart may be missing. Equal values may be shown once.", "data": [{"compound": "CCCCCCc1cc(=O)c(Oc2ccccc2C)cn1C", "note": "[PT166]", "values": [{"measurement": "fold change (decrease in affinity) in Kiapp compared to wild-type", "setting": "[1]; PT166, 2,3,5-F3Y158 InhA vs wild-type", "value": "~ 7 fold and 7 fold"}, {"measurement": "Ki", "setting": "[1]; read-out: Kiapp, PT166, rapid reversible, global fit to equations 6 and 7", "value": "213 ± 2", "unit": "nM"}, {"measurement": "Ki", "setting": "[2]", "value": "31 ± 1", "unit": "nM"}, {"measurement": "Ki", "setting": "[3]", "value": "33 ± 1", "unit": "nM"}, {"measurement": "Ki", "setting": "[4]", "value": "48 ± 1", "unit": "nM"}]}, {"compound": "CCCCCCCCC/C=C/C(=O)SCCNC(=O)CCNC(=O)[C@H](O)C(C)(C)COP(=O)(O)OP(=O)(O)OC[C@H]1O[C@@H](n2cnc3c(N)ncnc32)[C@H](O)[C@@H]1OP(=O)(O)O", "note": "[DDCOA, trans-2-dodecenoyl-CoA]", "values": [{"measurement": "fold higher KMapp for dd-CoA than wild-type InhA", "setting": "[5]", "value": "~ 5 fold"}]}, {"compound": "NC(=O)C1=CN([C@@H]2O[C@H](COP(=O)(O)OP(=O)(O)OC[C@H]3O[C@@H](n4cnc5c(N)ncnc54)[C@H](O)[C@@H]3O)[C@@H](O)[C@H]2O)C=CC1", "note": "[NADH]", "values": [{"measurement": "Kd", "setting": "[6]; 25 °C, pH 6.8, C-terminal His-tag InhA", "value": "8.2 ± 0.3", "unit": "µM"}, {"measurement": "N (Hill coefficient)", "setting": "[6]; fit to Equation 1", "value": "3.1 ± 0.3"}, {"measurement": "Kd", "setting": "[7]", "value": "8.7 ± 0.2", "unit": "µM"}, {"measurement": "Kd", "setting": "[8]", "value": "8.1 ± 0.5", "unit": "µM"}, {"measurement": "Kd", "setting": "[9]", "value": "7.1 ± 0.6", "unit": "µM"}]}, {"compound": "N[C@@H](Cc1cc(F)c(O)c(F)c1F)C(=O)O", "note": "[2,3,5-F3Y, 2,3,5-trifluoroTyr]", "values": [{"measurement": "pKa of the hydroxyl group", "setting": "[10]", "value": 6.5}]}, {"compound": "Oc1cc(Cl)ccc1Oc1ccc(Cl)cc1Cl", "note": "[triclosan]", "values": [{"measurement": "fold lower affinity for Y158F mutant compared to wild-type InhA", "setting": "[11]", "value": "~ 100 fold"}]}]}
